Calls of active or inactive are those of the source.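 Rule for the calls, unless noted: active = inhibition of the reporter signal at or above 50%; inactive = inhibition below 50%.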
Columns and labels:
[1] = inhibitors of TNFa-induced NFkB p65 translocation, primary screen, imaging, HUVEC, MLSMR starter and 10KST1 sets (AID 438;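 active = inhibition above 20% together with a positive visual image hit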;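 note: compound added about 3h40 before a 20 min TNFalpha stimulation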;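 for inhibition: signal is the nuclear over cytoplasmic p65 intensity ratio per well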); details: HUVEC TNFa-induced p65 nuclear translocation; cell count: measured here: nuclei count (cytotoxicity indicator), at 2.08 µM; inhibition: at 2 µM, stronger effect = higher value, 0% TNFa-plus-vehicle, 100% no-TNFa wells
[2] = inhibitors of mutant huntingtin aggregation, primary screen, imaging, exon1htt(103Q)mCFP cells, high-content imaging (AID 483;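 active = visual image review flags a hit and inhibition of aggregation exceeds 20%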;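 note: compound exposure lasted 3 days before fixation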;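 for nuclei count: percent of the per-plate median nuclei count of sample wells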); details: exon1htt(103Q)mCFP cell line, aggregate imaging, at 2 µM; inhibition of aggregation: stronger effect = higher value; nuclei count: measured here: cell count, toxicity
[3] = inhibitors of E-selectin induction by TNFa, primary screen, imaging, HUVEC, immunofluorescence, MLSMR starter and 10KST1 sets (AID 487;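 active = visually confirmed hit in the image check and inhibition above 20%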;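 for inhibition: signal is fraction of cell area covered by stained E-selectin grains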;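 for nuclei count: 100% = median nuclei count of all wells on the same plate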); details: HUVEC TNFalpha-induced E-selectin immunofluorescence imaging, at 2 µM; inhibition: stronger effect = higher value; nuclei count: measured here: cell number, toxicity
[4] = target: Voltage-gated potassium channel subunit beta-2 (Rattus norvegicus) (UniProt P62483); assay: KvBeta enzyme negative modulators, primary screen, biochemical, NADPH fluorescence (AID 622;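 active = fluorescence slope higher than the sample average by over 3 SD, cut at about -0.22 in these data, passing the limit was not always enough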;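 note: slope of raw intensity against log time taken from 70 to 1610 s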); details: recombinant KvBeta, 4-cyanobenzaldehyde reduction, at 10 µM, stronger effect = higher value
[5] = target: Voltage-gated potassium channel subunit beta-2 (Rattus norvegicus) (UniProt P62483); assay: KvBeta positive modulators, primary screen, biochemical, NADPH fluorescence (AID 623;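 active = NADPH fluorescence slope more negative than the mean of all samples by about 3 SD, 99.7% confidence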;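 note: fluorescence intensity change per second fitted from 20 to 320 s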); details: Recombinant KvBeta, NADPH fluorescence decrease slope, 10 min; at 10 µM; stronger effect = lower value
[6] = target: Muscarinic acetylcholine receptor M4 (Homo sapiens) (UniProt P08173); assay: compounds altering M4/GIRK thallium flux, either direction, primary screen, M4 allosteric agonist project, cell-based, HEK293 M4/GIRK, BTC-AM (AID 625;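 active = fluorescence slope after compound addition differing from the mean of all tested samples at 99.7% confidence, mostly higher but some lower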;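 note: thallium influx through GIRK channels coupled to M4 in HEK293 cells with BTC-AM dye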); details: at 10 µM, actives lie on both sides
Procedure, shortened: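 Material – HEK293 cells with M4 receptor and GIRK channels · Buffer or medium – pH 7.3 thallium assay buffer · Doses – one dose, 10 µM final · Timing – cells overnight at 37 °C, BTC-AM loading 1 h, reads 2 min total · Measured by – kinetic fluorescence with BTC-AM dye · Controls – carbachol and DMSO controls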

[7] = inhibitors of Sendai virus-induced IRF3 signaling, primary screen, TLR/RLR signaling modifier project, cell-based, Sendai virus stimulus, luciferase, 10K MLSCN set (AID 602276;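 active = inhibition at or above 50% at 10 µM; inactive = inhibition below 50%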;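 note: firefly luciferase from ISG56 promoter only with Renilla not read in this screen; 0% = Sendai virus plus DMSO and 100% = medium plus DMSO without virus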); details: HEK293 RL24 IRF3 luciferase reporter, at 10 µM, stronger effect = higher value
[8] = inhibitors of poly I:C-induced TLR3 signaling, primary screen, cell-based, poly I:C stimulus, luciferase, 10K MLSCN set (AID 602277); details: HEK293-TLR3 RL24 IRF3 luciferase reporter, at 10 µM, stronger effect = higher value

Voltage-gated potassium channel subunit beta-2 (Rattus norvegicus), sequence (P62483 whole entry, looked up): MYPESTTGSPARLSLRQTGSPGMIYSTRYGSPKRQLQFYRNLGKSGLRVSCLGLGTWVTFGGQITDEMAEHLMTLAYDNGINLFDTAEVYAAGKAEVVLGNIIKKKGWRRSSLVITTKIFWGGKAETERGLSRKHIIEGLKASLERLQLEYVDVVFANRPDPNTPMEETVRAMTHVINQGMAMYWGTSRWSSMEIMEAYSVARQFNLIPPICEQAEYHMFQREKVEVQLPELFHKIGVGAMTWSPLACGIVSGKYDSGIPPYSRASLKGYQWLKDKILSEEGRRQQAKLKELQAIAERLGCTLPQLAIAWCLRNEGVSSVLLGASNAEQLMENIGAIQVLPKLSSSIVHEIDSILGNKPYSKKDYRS
Muscarinic acetylcholine receptor M4 (Homo sapiens), sequence (P08173 whole entry, looked up): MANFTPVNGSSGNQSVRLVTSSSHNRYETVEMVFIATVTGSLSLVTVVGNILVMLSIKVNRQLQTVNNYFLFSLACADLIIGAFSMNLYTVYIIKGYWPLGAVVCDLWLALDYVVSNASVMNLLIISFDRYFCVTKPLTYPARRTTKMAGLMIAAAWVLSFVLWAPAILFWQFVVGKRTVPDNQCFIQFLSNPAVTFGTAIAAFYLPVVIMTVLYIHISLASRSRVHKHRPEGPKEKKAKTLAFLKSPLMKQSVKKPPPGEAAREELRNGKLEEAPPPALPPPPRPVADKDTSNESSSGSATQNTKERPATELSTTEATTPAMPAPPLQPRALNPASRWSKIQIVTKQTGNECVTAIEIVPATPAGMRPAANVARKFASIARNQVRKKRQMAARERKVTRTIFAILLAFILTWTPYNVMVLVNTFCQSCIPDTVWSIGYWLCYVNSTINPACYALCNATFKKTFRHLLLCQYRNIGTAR

Structure (SMILES)	cell count [1]	inhibition [1]	inhibition of aggregation [2]	nuclei count [2] [%]	inhibition [3]	nuclei count [3] [%]	fluorescence slope [4]	NADPH fluorescence slope [5]	fluorescence slope [6]	inhibition [7]	inhibition [8]
Cc1cnc(C(=O)Nc2ccc(-n3cnnn3)cc2)cn1	508	-16.7% (inactive)	-8.7% (inactive)	95.2	15.8% (inactive)	95.7	-0.513 (inactive)	-5.9e-05 (inactive)	0.00454 (inactive)	10.3% (inactive)	-4.35% (inactive)
CCCOc1ccc(-c2nnn(CC(=O)Nc3cccc(C(=O)OC)c3)n2)cc1	380	-2.1% (inactive)	-8.7% (inactive)	109	-27.4% (inactive)	112	-0.503 (inactive)	0.000154 (inactive)	0.00964 (inactive)	11.3% (inactive)	-4.78% (inactive)
CCC(Oc1ccc2ccccc2c1)C(=O)O (centres undefined)	666	-4% (inactive)	-46.2% (inactive)	129	-39.6% (inactive)	137	-0.489 (inactive)	6e-05 (inactive)	0.00595 (inactive)	-9.77% (inactive)	-32.2% (inactive)
COc1ccc(C2C(=O)N(C3CCCCC3)CC(=O)N2Cc2ccco2)cc1 (centres undefined)	632	-15% (inactive)	-40.5% (inactive)	124	-26.6% (inactive)	101	-0.526 (inactive)	1.7e-05 (inactive)	0.00562 (inactive)	16.7% (inactive)	22.1% (inactive)
CC(NC(=O)OCc1ccccc1)C(=O)N1CC(O)CC1C(=O)O (centres undefined)	280	0.9% (inactive)	2.6% (inactive)	79.3	26.8% (inactive)	85.4	-0.562 (inactive)	-1.6e-05 (inactive)	0.00618 (inactive)	16.9% (inactive)	22.2% (inactive)
CCOCCCNC(=O)c1ccc2c(c1)ncn2C1CCCC1	573	-4.8% (inactive)	-5.5% (inactive)	100	-12% (inactive)	94.4	-0.495 (inactive)	4.4e-05 (inactive)	0.00159 (inactive)	-12.4% (inactive)	-122% (inactive)
CC1(C)CC(=O)C2=C(C1)N(Cc1ccco1)C(=O)C2(NC(=O)C1CCCCC1)C(F)(F)F (centres undefined)	670	-2.6% (inactive)	9.8% (inactive)	111	-51% (inactive)	116	-0.453 (inactive)	-6.1e-05 (inactive)	0.00581 (inactive)	16.7% (inactive)	21.1% (inactive)
CCCCOC(=O)Cn1c(=N)n(CCN2CCOCC2)c2ccccc21	488	4% (inactive)	7.9% (inactive)	91.9	-46.3% (inactive)	84.8	-0.354 (inactive)	-6.5e-05 (inactive)	0.00576 (inactive)	8.18% (inactive)	17.7% (inactive)
CCOC(=O)c1sc(NC(=O)CSc2nc3c(cc2C#N)CCC3)c(C#N)c1C	775	-6.4% (inactive)	-2.5% (inactive)	94.5	-140% (inactive)	140	-0.457 (inactive)	2.2e-05 (inactive)	0.00501 (inactive)	18.5% (inactive)	18.8% (inactive)
COC(=O)c1c(N)nc(C)n1-c1ccc(OC)cc1	324	-9.2% (inactive)	32.1% (active)	70.1	2.7% (inactive)	103	-0.364 (inactive)	3e-05 (inactive)	0.00554 (inactive)	5.37% (inactive)	9.69% (inactive)
CSc1nc(NC(C)(C)C)nc(Oc2ccc(=O)[nH]n2)n1	356	-6.2% (inactive)	10.5% (inactive)	86.5	-29.6% (inactive)	107	-0.594 (inactive)	1.9e-06 (inactive)	0.0039 (inactive)	12.8% (inactive)	11.8% (inactive)
COc1ccc(OC)c(S(=O)(=O)Nc2ccc(C(N)=O)cc2)c1	684	-2.6% (inactive)	-13.7% (inactive)	107	-57% (inactive)	113	-0.519 (inactive)	-0.000185 (inactive)	0.00432 (inactive)	18.4% (inactive)	23.9% (inactive)
CCn1c(SCC(=O)c2ccc3c(c2)OCCO3)nnc1-c1ccco1	571	-38.8% (inactive)	-1% (inactive)	115	-52.3% (inactive)	117	-0.514 (inactive)	-2.2e-05 (inactive)	0.00561 (inactive)	11.1% (inactive)	0.911% (inactive)
CC(C)n1c(=NC(=O)c2ccco2)c(C#N)cc2c(=O)n3ccccc3cc21	378	1.7% (inactive)	-20.7% (inactive)	104	-45.7% (inactive)	112	-0.576 (inactive)	3.1e-06 (inactive)	0.00331 (inactive)	-23.8% (inactive)	-8.73% (inactive)

— PubChem BioAssay
